Hep lipid drop: modulators of hepatic lipid droplet formation; AML12 mouse hepatocytes, oleate lipid droplets, BODIPY imaging; actives 0.4% (n = 240,000); inhibition, % at 6.5 µM; AID 1656;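 active = lipid droplet intensity inhibited by at least 50%, with more than 500 cells counted; inconclusive = wells with under 300 cells, treated as cytotoxic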
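Assay system: AML12 mouse liver cells | Compound: 6.5 µM single-point dosing | Schedule: Overnight exposure | Technique: Fluorescence imaging, 20x objective, two fields per well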
H9c2 TAG inh: triacylglycerol accumulation inhibition; H9c2 cells, Nile Red lipid (TAG) fluorescence; cells loaded with 200 µM oleic acid; inhibition, % at 12.5 µM; actives 0.66% (n = 230,000); AID 651582;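 active = pattern-corrected inhibition of lipid staining of at least 50% with the nuclear-stain viability signal not falling by more than 50%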;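 also: 0% = DMSO wells and 100% = triacsin C control wells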
Arrestin-AP2 inh: blocks beta-arrestin peptide binding to AP2 adaptin; AID 504490; actives 0.31% (n = 340,000); FITC-arrestin peptide / GST-AP2 beads, flow cytometry; AP2 beta2 appendage carries R879A mutation; inhibition, % at 10 µM;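 active = inhibition above a set limit, near 3 SD of compounds lacking own fluorescence, cut at about 54% in these data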;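 also: plate controls were DMSO wells for no effect and 5 µM unlabelled arrestin peptide for full effect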
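Assay system: GST-AP2 R879A bound to glutathione beads, E. coli-expressed; Medium: PBS with 0.05% Tween 20 and 0.1% BSA; Also added: fluorescein-tagged arrestin peptide at 50 nM final; Timing: 12 min plus 1 h, RT; Measured by: flow cytometry, FL1 (488/535 nm); Evaluation: percent drop in bead-associated FITC signal.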
NTR1 ag: activates human neurotensin receptor 1 | activation, % at 20 µM | NTR1-U2OS beta-arrestin-GFP spot imaging, agonist mode | P30989 | AID 493036 | actives 0.17% (n = 330,000);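 active = activation at or above 40% of the spot to cytoplasm intensity ratio, with at least 20 cells analyzed; inconclusive = wells under 20 cells, flagged as cytotoxic or low count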;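 also: 0% = DMSO without peptide and 100% = 100 nM NTR1 peptide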
GRK2 aptamer HTS: inhibitors of human GRK2 displacing RNA aptamer | bead flow cytometry, FAM-aptamer displacement from GRK2 | P25098 | actives 0.59% (n = 330,000) | inhibition of aptamer binding, % at 10 µM | AID 488847;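 active = inhibition of aptamer binding above 40%, roughly 3 SD of noise, on plates passing a quality check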;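 also: median bead fluorescence of bound FAM aptamer so fluorescent compounds give negative values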
Beta2AR agonist: agonists of human beta-2 adrenergic receptor inducing internalization; P07550; Am2.2-beta2AR cells, FAP receptor internalization, flow cytometry; response, % (no concentration beside the values); actives 0.43% (n = 340,000); AID 504454;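 active = response above a set limit, near 3 SD of response in nonfluorescent compounds, cut at about 42% in these data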
Target sequence (P07550 whole entry, looked up): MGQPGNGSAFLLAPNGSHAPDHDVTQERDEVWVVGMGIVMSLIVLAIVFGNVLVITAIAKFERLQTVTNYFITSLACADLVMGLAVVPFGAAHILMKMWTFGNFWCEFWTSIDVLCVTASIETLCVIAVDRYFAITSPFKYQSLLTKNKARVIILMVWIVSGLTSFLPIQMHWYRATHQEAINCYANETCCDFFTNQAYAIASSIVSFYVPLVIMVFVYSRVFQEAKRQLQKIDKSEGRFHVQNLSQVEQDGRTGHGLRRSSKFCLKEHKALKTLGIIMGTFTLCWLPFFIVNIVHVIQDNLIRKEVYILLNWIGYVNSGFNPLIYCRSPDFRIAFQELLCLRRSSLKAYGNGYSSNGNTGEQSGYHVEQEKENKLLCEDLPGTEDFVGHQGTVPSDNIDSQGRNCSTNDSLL
Hep lipid conf: hepatic lipid droplet formation inhibition, confirmed | inhibition, % at 5.2 µM | shares compounds with Hep lipid drop | AML12 mouse hepatocytes, BODIPY lipid droplet imaging; droplets induced with 100 µM oleic acid | actives 65% (n = 870);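 active = inhibition of lipid droplet metric at least 50%, with more than 300 cells in each of four replicates; inconclusive = wells under 300 cells, flagged as toxic or low count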;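 also: plate controls were DMSO with oleic acid for no effect and 5 µM Triacsin-C for full effect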
AML12 tox img: toxic to AML12 mouse hepatocytes in counter-screen | z-score at 5 µM | DAPI nuclear morphology cytotoxicity imaging; active compounds read high; cells fed 100 µM oleate overnight | actives 3% (n = 870) | shares compounds with Hep lipid drop; in the data active = z-score above about 6.3;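 also: compound exposure lasted overnight at 37 °C before fixation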
AML12 tox ATP: AML12 hepatocyte cytotoxicity, confirmed; shares compounds with Hep lipid drop; AML12 mouse hepatocyte viability, ATP luminescence; cells loaded with 100 µM oleic acid; cytotoxicity, % at 50 µM; 530 tested, under 10 active; AID 463219;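 active = cytotoxicity above 50% in each of four replicates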;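 also: compound exposure lasted overnight at 37 °C before the ATP read; 0% = DMSO-treated cells and 100% = wells with no cells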
The depositor's hits bear a star; ? = inconclusive; · = no result shown. Compounds with a hit are over-represented: about 2% of the library has one in this group of screens.

SMILES	Hep lipid drop	H9c2 TAG inh	Arrestin-AP2 inh	NTR1 ag	GRK2 aptamer HTS	Beta2AR agonist	Hep lipid conf	AML12 tox img	AML12 tox ATP
Cc1ccc(NC(=O)CCCn2c(=O)[nH]c3ccsc3c2=O)cc1	2.9	·	1.7	-1.6	2.0	-3.8	·	·	·
O=C(N/N=C/c1cn(-c2ccccc2)nc1-c1cc2ccccc2o1)c1ccccc1Br	102.4*	·	4.5	0.5	1.0	-11.9	105.3*	1.14	14.8
c1ccc(NCc2ccncc2)cc1	55.3*	·	33.7	1.8	0.0	-2.4	4.3	0.774	·
CN(CC(=O)Nc1cccc(F)c1)C(=O)c1cc(-c2ccco2)nc2ccccc12	·	-2.4	12.3	2.7	16.0	9.8	·	·	·
CCc1cccc(NC(=O)CCCn2nc(CC)n3c(cc4occc43)c2=O)c1	52.8*	·	8.0	1.9	7.0	-5.1	94.2*	-0.159	3.3
COC(=O)c1ccc2c(c1)NC(=O)C(N(CC(C)C)CC(C)C)S2 (configuration not stated)	83.6*	-12.9	7.1	2.1	0.0	10.5	15.1	-0.347	·
COc1ccc(OC(=O)C2CC(=O)N(c3ccc(C)cc3)C2)cc1 (configuration not stated)	1.1	2.1	11.5	-0.7	0.0	2.3	·	·	·
CCOC(=O)c1csc(N/N=C2\CCc3ccccc32)n1	·	·	6.3	10.0	2.0	17.8	·	·	·
CCNc1nc(N)c(C(=O)c2ccc(Cl)s2)s1	51.6*	-5.6	7.0	-1.1	2.0	-5.1	26.5	-0.337	·
CCN1CCN(c2ccc(S(=O)(=O)N3CCCCC3)cc2NC(=O)/C=C/c2ccc(Cl)cc2)CC1	·	12.8	9.4	·	·	35.2	·	·	·
CCc1ccccc1NS(=O)(=O)c1cc2c(cc1C)n(C)c(=O)c(=O)n2C	84.6*	·	-1.0	3.5	1.0	-8.7	105.0*	-0.205	8.9
COc1ccc(/C=C/C(=O)NCC2COc3ccccc3O2)c(OC)c1 (configuration not stated)	65.4*	-10.8	16.1	-0.9	0.0	3.2	83.5*	0.483	12.9
CCN1C(=O)/C(=C/C=C2/Sc3ccc4ccccc4c3N2CCO)SC1=S	76.8*	·	4.0	-3.3	3.0	-90.2	19.4	-0.306	·
COc1cccc(CN(C)CC(=O)Nc2ccccc2C(=O)NC2CC2)c1	·	-12.1	3.7	8.9	0.0	3.3	·	·	·
COc1ccc(S(=O)(=O)N(c2onc(C)c2Cl)S(=O)(=O)c2ccc(OC)cc2)cc1	59.6*	-3.7	45.4	-1.8	0.0	10.7	36.6	-1.18	·
Cc1ccc(C)c(N2CCN(S(=O)(=O)c3ccc4c(c3)NC(=O)CS4)CC2)c1	-17.9	·	-7.9	21.1	3.0	16.2	·	·	·
Cc1ccc(C(=O)Nc2ccccc2C(=O)NCc2cccnc2)cc1	50.8*	28.1	27.7	1.4	0.0	-0.8	96.1*	-0.967	21.6
Cc1ccc(C)c(NC(=S)NNC(=O)c2csc3c2CCC(C)C3)c1 (configuration not stated)	10.3	·	3.2	2.3	1.0	-15.6	·	·	·
Cc1cccc(NC2=C(NCCO)C(=O)c3ccccc3C2=O)c1	88.7*	·	17.7	-0.8	0.0	1.9	96.8*	0.311	21.6
CCCCN(CCCNC(=O)CN1C(=O)COc2ccccc21)c1ccccc1	52.8*	·	-4.3	2.3	3.0	6.5	102.6*	-0.382	4.1
O=C(Nc1ccc(Cl)cc1C(=O)NCc1cccnc1)c1ccc(Cl)cc1Cl	65.9*	·	8.2	3.9	0.0	-4.7	87.8*	1.88	·
Cc1ccc(N(C)S(=O)(=O)c2csc(C(N)=O)c2)cc1C	·	·	-2.6	0.7	1.0	1.6	·	·	·

Bioassay records as filed in PubChem BioAssay.
